The values below come from ChEMBL document CHEMBL3259650, “Synthesis of symmetrically substituted 3,3-dibenzyl-4-hydroxy-3,4-dihydro-1H-quinolin-2-ones, as novel quinoline derivatives with antibacterial activity” (Eur J Med Chem, 2014).

The test system of assay [1] is Burkholderia cepacia. Description: Antibacterial activity against Burkholderia cepacia ATCC 17759 assessed as growth inhibition after 24 hrs by micro dilution method. The assay is classed as functional. To be noted: ATCC 17759, 24 h. A digest of the protocol: (§1)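 MIC determined by broth microdilution in casein soy broth (pH 7.3) at an inoculum of 10^5 CFU/mL, incubated 24 h at 37 C. Levofloxacin was the comparator and controls were run alongside. Samples were tested in quadruplicate.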

Assay [2] relates to Escherichia coli. Nature of the assay: Antibacterial activity against Escherichia coli ATCC 25922. The assay is classed as functional.
The subject of assay [3] is Morganella morganii. Description: Antibacterial activity against Morganella morganii ATCC 8019. The assay is classed as functional.
Assay [4] has as its system Shigella sonnei. Nature of the assay: Antibacterial activity against Shigella sonnei ATCC 15305 assessed as growth inhibition after 24 hrs by micro dilution method. The assay is classed as functional. To be noted: ATCC 15305, 24 h. A digest of the protocol: as §1
Assay [5] has as its system Enterococcus sp. Description: Antibacterial activity against Enterococcus sp. ATCC 6589 assessed as growth inhibition by measuring turbidity of medium at 6.25 to 100 ug/mL measured over 10 hrs by microplate reader analysis. In kind it is functional, organism-based. A digest of the protocol: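 Overnight casein soy broth cultures (37 C) were centrifuged, resuspended in fresh medium and adjusted to about 5 10^7 cells/mL (OD620 0.2). Cells were grown in microplate wells to mid-log phase, then twofold serial dilutions of the test agents in fresh medium were added. OD620 was read every 15 min at 23 C for 10 h, with 30 s shaking between reads. Runs were in quadruplicate.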

The subject of assay [6] is Enterococcus sp. Description: Antibacterial activity against Enterococcus sp. ATCC 6589. In kind it is functional.
Assay [7] has as its system Burkholderia cepacia. Description: Antibacterial activity against Burkholderia cepacia ATCC 17759. The assay is classed as functional.
Assay [8] relates to Staphylococcus aureus. Nature of the assay: Antibacterial activity against Staphylococcus aureus ATCC 6538p. In kind it is functional. The gist of the method:
as §1

Assay [9] concerns Morganella morganii. Nature of the assay: Antibacterial activity against Morganella morganii ATCC 8019 assessed as growth inhibition after 24 hrs by micro dilution method. The assay is classed as functional. The conditions noted are these: ATCC 8019, 24 h. A digest of the protocol:
as §1

In assay [10] the test system is Shigella sonnei. Nature of the assay: Antibacterial activity against Shigella sonnei ATCC 15305. In kind it is functional.
The subject of a further assay is Pseudomonas aeruginosa. Nature of the assay: Antibacterial activity against Pseudomonas aeruginosa ATCC […] assessed as growth inhibition after 24 hrs by micro dilution method. The assay is classed as functional. A digest of the protocol:
as §1

Another assay relates to Bacillus spizizenii. Description: Antibacterial activity against Bacillus subtilis ATCC 6633 assessed as growth inhibition after 24 hrs by micro dilution method. In kind it is functional. The conditions noted are these: ATCC 6633, 24 h. The gist of the method: as §1
The test system of assay [11] is Salmonella typhimurium. Description: Antibacterial activity against Salmonella typhimurium ATCC 14028. The assay is classed as functional, Salmonella enterica subsp. enterica serovar Typhimurium. The gist of the method:
as §1

Assay [12] has as its system Escherichia coli. Description: Antibacterial activity against Escherichia coli ATCC 25922 assessed as growth inhibition after 24 hrs by micro dilution method. In kind it is functional. The conditions noted are these: ATCC 25922, 24 h. A digest of the protocol:
as §1

Assay [13] has as its system Salmonella typhimurium. Description: Antibacterial activity against Salmonella typhimurium ATCC 14028 assessed as growth inhibition after 24 hrs by micro dilution method. The assay is classed as functional, Salmonella enterica subsp. enterica serovar Typhimurium. To be noted: Salmonella enterica, ATCC 14028, 24 h. A digest of the protocol: as §1
In assay [14] the test system is Enterococcus sp. Description: Antibacterial activity against Enterococcus sp. ATCC 6589 assessed as growth inhibition after 24 hrs by micro dilution method. The assay is classed as functional. To be noted: ATCC 6589, 24 h. A digest of the protocol:
as §1

The subject of a further assay is Klebsiella aerogenes. Nature of the assay: Antibacterial activity against Enterobacter aerogenes ATCC 13048 assessed as growth inhibition after 24 hrs by micro dilution method. In kind it is functional. To be noted: ATCC 13048, 24 h. A digest of the protocol:
as §1

Assay [15] concerns Staphylococcus aureus. Description: Antibacterial activity against Staphylococcus aureus ATCC 6538p assessed as growth inhibition after 24 hrs by micro dilution method. The assay is classed as functional. A digest of the protocol: as §1

Active and inactive are the calls of the source.

On to `C[C@H]1COc2c(N3CCN(C)CC3)c(F)cc3c(=O)c(C(=O)O)cn1c23.C[C@H]1COc2c(N3CCN(C)CC3)c(F)cc3c(=O)c(C(=O)O)cn1c23.O` [LEVOFLOXACIN], for which the minimal inhibitory concentration (MIC) in the assay on Burkholderia cepacia [1] was 0.78 µg/mL; with Shigella sonnei [4], 3.12 µg/mL; with Morganella morganii [9], 0.78 µg/mL; in the assay on Pseudomonas aeruginosa it was 3.12 µg/mL; in the assay on Bacillus spizizenii, 3.12 µg/mL; with Escherichia coli [12], 3.12 µg/mL. In addition, the minimum inhibitory concentration (MIC) was 0.78 µg/mL in the assay with Salmonella typhimurium [13], 0.78 µg/mL in the assay with Enterococcus sp. [14], 0.78 µg/mL with Klebsiella aerogenes and 3.12 µg/mL in the assay with Staphylococcus aureus [15]. Also, the MLC with Escherichia coli [2] came out at 3.12 µg/mL; in the assay on Morganella morganii [3] it was 0.78 µg/mL; with Enterococcus sp. [6], 0.78 µg/mL; in the assay with Burkholderia cepacia [7], 0.78 µg/mL; with Staphylococcus aureus [8], 3.12 µg/mL; with Shigella sonnei [10], 3.12 µg/mL. For the same compound, in the assay with Salmonella typhimurium [11], the MLC turned out to be 0.78 µg/mL. For the same compound, the “growth inhibition (GI)” value in the assay on Enterococcus sp. [5] is “Active”.

By MIC is commonly meant the smallest concentration in the dilution series that meets the test's criterion for growth inhibition.
